Converted amounts (≈) assume the structure as drawn. The source made the active and inactive calls. The calls are words filed in the database; no cut-off is given here.
Columns and labels:
[1] = test system: Plasmodium falciparum; assay: Antimalarial activity against multidrug-resistant Plasmodium falciparum K1 assessed as inhibition of [3H]hypoxanthine uptake by microculture radioisotope technique; format: functional, organism-based
How it was run: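 In vitro culture of multidrug-resistant P. falciparum K1 parasites (Trager–Jensen method). Growth measured by [3H]-hypoxanthine uptake in a microculture radioisotope format. IC50 taken as the concentration giving 50% reduction in parasite growth. Artemisinin served as the reference standard.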

[2] = test system: Mycobacterium tuberculosis; assay: Antimycobacterial activity against Mycobacterium tuberculosis H37Ra by microplate Alamar blue assay; format: functional
How it was run: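 M. tuberculosis H37Ra tested by microplate Alamar Blue assay. Activity reported as MIC. Isoniazid and kanamycin sulfate were run as reference drugs.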

[3] = Cytotoxicity against human BC1 cells by SRB assay; format: functional, cell-based
How it was run: (§1)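 Human cell lines were epidermoid carcinoma KB, breast cancer BC1 and small-cell lung cancer NCI-H187. Cytotoxicity was read by the Skehan colorimetric method, and IC50 was reported in µg/mL. Ellipticine served as the reference substance.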

[4] = test system: KB; assay: Cytotoxicity against human KB cells by SRB assay; format: functional, cell-based; how it was run: as §1
[5] = test system: NCI-H187; assay: Cytotoxicity against human NCI-H187 cells by SRB assay; format: functional, cell-based; how it was run: as §1
[6] = Plasmodium falciparum, K1, read-out: IC50
[7] = Homo sapiens, BC1, read-out: IC50
[8] = Homo sapiens, NCI-H187, read-out: IC50

Compound	IC50 [1]	MIC [2]	IC50 ([3]; bc1)	IC50 ([4]; kb)	IC50 ([5]; nci-h187)	IC50 [1, 6]	IC50 [3, 7]	IC50 ([4]; Homo sapiens, KB, read-out: IC50)	IC50 [5, 8]
C=C(C)[C@H]1COc2c(C)cc3oc4c([C@@H](OC)[C@@H]5OC5(C)C)ccc(O)c4c(=O)c3c2[C@@H]1OC(C)=O	Not Active	inactive	Not Active	Not Active	Not Active	–	–	–	–
C=C(C)[C@H]1COc2c(C)cc3oc4c(C[C@H](O)C(C)(C)O)ccc(O)c4c(=O)c3c2[C@@H]1O.O [TAJIXANTHONE HYDRATE]	Not Active	inactive	Not Active	Not Active	Not Active	–	–	–	–
C=C(C(=O)CC)[C@H]1[C@@]2(C)C=C(C)C[C@]1(C)C=C(C)[C@@H]2/C(C)=C\[C@@H]1C=CC(=O)C1 [RUGULOSONE]	–	12.5 µg/mL (≈ 33 µM)	–	–	–	1.9 µg/mL (≈ 5.02 µM)	1.3 µg/mL (≈ 3.43 µM)	2.6 µg/mL (≈ 6.87 µM)	1.3 µg/mL (≈ 3.43 µM)
C=C(C)[C@H]1COc2c(C)cc3oc4c(CC(C)(C)C=O)ccc(O)c4c(=O)c3c2[C@@H]1O [RUGULOXANTHONE A]	Not Active	inactive	Not Active	Not Active	Not Active	–	–	–	–
C=C(C)[C@H]1COc2c(C)cc3oc4c([C@H](OC)[C@@H]5OC5(C)C)ccc(O)c4c(=O)c3c2[C@@H]1O	Not Active	inactive	Not Active	Not Active	Not Active	–	–	–	–
NNC(=O)c1ccncc1 [ISONIAZID]	–	0.04 µg/mL (≈ 0.292 µM)	–	–	–	–	–	–	–
C=C(C)[C@H]1COc2c(C)cc3oc4c(C[C@H](O)C(C)(C)OCC)ccc(O)c4c(=O)c3c2[C@@H]1O [TAJIXANTHONE ETHANOATE]	Not Active	inactive	Not Active	Not Active	Not Active	–	–	–	–
C=C(C)[C@H]1COc2c(C)cc3oc4c(CC(=O)C(C)C)ccc(O)c4c(=O)c3c2[C@@H]1O [RUGULOXANTHONE B]	Not Active	inactive	Not Active	Not Active	Not Active	–	–	–	–
C[C@@H]1CC[C@H]2[C@@H](C)C(=O)O[C@@H]3O[C@@]4(C)CC[C@@H]1[C@]32OO4 [ARTEMISININ]	–	–	–	–	–	0.001 µg/mL (≈ 0.00354 µM)	–	–	–
C=C(C)[C@H]1COc2c(C)cc3oc4c(CC=C(C)C)ccc(O)c4c(=O)c3c2[C@@H]1O [SHAMIXANTHONE]	Not Active	inactive	Not Active	Not Active	Not Active	–	–	–	–
C=C(C)[C@@H]1COc2c(C)cc3oc4c(C[C@@H]5OC5(C)C)ccc(O)c4c(=O)c3c2[C@H]1O [TAJIXANTHONE]	Not Active	inactive	Not Active	Not Active	Not Active	–	–	–	–
NC[C@H]1O[C@H](O[C@H]2[C@H](O)[C@@H](O[C@H]3O[C@H](CO)[C@@H](O)[C@H](N)[C@H]3O)[C@H](N)C[C@@H]2N)[C@H](O)[C@@H](O)[C@@H]1O.O=S(=O)(O)O [KANAMYCIN SULFATE]	–	2 µg/mL	–	–	–	–	–	–	–
C=C(C)[C@H](O)Cc1ccc(O)c2c(=O)c3c4c(c(C)cc3oc12)OC[C@H](C(=C)C)[C@H]4O [RUGULOXANTHONE C]	Not Active	inactive	Not Active	Not Active	Not Active	–	–	–	–
C=C(C)[C@H]1COc2c(C)cc3oc4c(C[C@H](O)C(C)(C)OC)ccc(O)c4c(=O)c3c2[C@@H]1O [TAJIXANTHONE METHANOATE]	Not Active	inactive	Not Active	Not Active	Not Active	–	–	–	–
Cc1c2ccncc2c(C)c2c1[nH]c1ccccc12 [ELLIPTECINE]	–	–	–	–	–	–	0.32 µg/mL (≈ 1.3 µM)	–	0.26 µg/mL (≈ 1.06 µM)
